Laboratory results from ChEMBL document CHEMBL1143122, “Novel analogs of D-e-MAPP and B13. Part 1: synthesis and evaluation as potential anticancer agents” (Bioorg Med Chem, 2008).

Assays:
Assay type in all cases: functional
[1] = system: NCI-H522; experiment: Antiproliferative activity against human NCI-H522 cells after 48 hrs; conditions: NCI-H522, 48 h
Method in brief: (§1)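 NCI 60-cell screen. Cells were grown in RPMI 1640 with 5% FBS and 2 mM L-glutamine, then plated at 5,000–40,000 cells/well according to doubling time and preincubated for 24 h at 37 °C in 5% CO2. Compounds were dissolved in DMSO at 400× the top final concentration and tested at five 10-fold dilutions from 10−4 to 10−8 M for 48 h. Growth was read spectrophotometrically; GI50 is 50% net protein reduction.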

[2] = system: LOX IMVI; experiment: Antiproliferative activity against human LOXIMVI cells after 48 hrs; method in brief: as §1
[3] = system: HCT-116; experiment: Antiproliferative activity against human HCT116 cells after 48 hrs; conditions: HCT-116, 48 h; method in brief: as §1
[4] = system: DU-145; experiment: Antiproliferative activity against human DU145 cells after 48 hrs; conditions: DU-145, 48 h; method in brief: as §1
[5] = system: SF-268; experiment: Antiproliferative activity against human SF268 cells after 48 hrs; conditions: SF-268, 48 h; method in brief: as §1
[6] = system: 786-0; experiment: Antiproliferative activity against human 786-0 cells after 48 hrs; conditions: 786-0, 48 h; method in brief: as §1
[7] = system: SK-OV-3; experiment: Antiproliferative activity against human SKOV3 cells after 48 hrs; conditions: SK-OV-3, 48 h; method in brief: as §1
[8] = system: MOLT-4; experiment: Antiproliferative activity against human MOLT4 cells after 48 hrs; conditions: MOLT-4, 48 h; method in brief: as §1
[9] = system: OVCAR-4; experiment: Antiproliferative activity against human OVCAR4 cells after 48 hrs; conditions: OVCAR-4, 48 h; method in brief: as §1
[10] = system: ACHN; experiment: Antiproliferative activity against human ACHN cells after 48 hrs; method in brief: as §1
[11] = system: U-251; experiment: Antiproliferative activity against human U251 cells after 48 hrs; conditions: U-251, 48 h
Method in brief: (§2)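 NCI 60-cell-line screen. Lines grown in RPMI 1640 with 5% fetal bovine serum and 2 mM L-glutamine, plated at 5,000–40,000 cells/well according to doubling time, left 24 h at 37 °C in 5% CO2. Drug stocks in DMSO at 400-fold the top final concentration. Five 10-fold dilutions, 10−4 to 10−8 M, incubated 48 h. Growth read spectrophotometrically as net protein; GI50 taken as 50% reduction.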

[12] = system: HCC 2998; experiment: Antiproliferative activity against human HCC2998 cells after 48 hrs; conditions: HCC 2998, 48 h; method in brief: as §1
[13] = system: TK-10; experiment: Antiproliferative activity against human TK10 cells after 48 hrs; conditions: TK-10, 48 h; method in brief: as §2
[14] = system: MDA-MB-231; experiment: Antiproliferative activity against human MDA-MB-231 cells after 48 hrs; conditions: MDA-MB-231, 48 h; method in brief: as §1
[15] = system: SK-MEL-2; experiment: Antiproliferative activity against human SKMEL2 cells after 48 hrs; conditions: SK-MEL-2, 48 h; method in brief: as §1
[16] = Antiproliferative activity against human NCI-ADR-RES cells after 48 hrs; method in brief: as §1
[17] = system: Malme-3M; experiment: Antiproliferative activity against human MALME3M cells after 48 hrs; method in brief: as §1
[18] = system: A549; experiment: Antiproliferative activity against human A549 cells after 48 hrs; conditions: A549, 48 h; method in brief: as §1
[19] = system: NCI-H460; experiment: Antiproliferative activity against human NCI-H460 cells after 48 hrs; conditions: NCI-H460, 48 h; method in brief: as §1
[20] = system: A498; experiment: Antiproliferative activity against human A498 cells after 48 hrs; conditions: A498, 48 h; method in brief: as §1
[21] = system: NCI-H23; experiment: Antiproliferative activity against human NCI-H23 cells after 48 hrs; conditions: NCI-H23, 48 h; method in brief: as §1
[22] = system: K562; experiment: Antiproliferative activity against human K562 cells after 48 hrs; conditions: K562, 48 h; method in brief: as §1
[23] = system: BT-549; experiment: Antiproliferative activity against human BT549 cells after 48 hrs; conditions: BT-549, 48 h; method in brief: as §1
[24] = system: RPMI-8226; experiment: Antiproliferative activity against human RPMI8226 cells after 48 hrs; conditions: RPMI-8226, 48 h; method in brief: as §1
[25] = system: MDA-MB-435; experiment: Antiproliferative activity against human MDA-MB-435 cells after 48 hrs; conditions: Homo sapiens, MDA-MB-435, 48 h; method in brief: as §1
[26] = system: PC-3; experiment: Antiproliferative activity against human PC3 cells after 48 hrs; conditions: PC-3, 48 h; method in brief: as §1
[27] = system: SK-MEL-28; experiment: Antiproliferative activity against human SKMEL28 cells after 48 hrs; conditions: SK-MEL-28, 48 h; method in brief: as §1
[28] = system: UO-31; experiment: Antiproliferative activity against human UO31 cells after 48 hrs; conditions: UO-31, 48 h; method in brief: as §2
[29] = system: HOP-92; experiment: Antiproliferative activity against human HOP92 cells after 48 hrs; conditions: HOP-92, 48 h; method in brief: as §1
[30] = system: SF-295; experiment: Antiproliferative activity against human SF295 cells after 48 hrs; conditions: SF-295, 48 h; method in brief: as §1
[31] = system: COLO 205; experiment: Antiproliferative activity against human COLO205 cells after 48 hrs; conditions: COLO 205, 48 h; method in brief: as §1
[32] = system: SF-539; experiment: Antiproliferative activity against human SF539 cells after 48 hrs; conditions: SF-539, 48 h; method in brief: as §1
[33] = read-out: Log LC50 (the source's name) (converted)

## CCCCCCCCCCCCCCN[C@H](CO)[C@H](O)c1ccc([N+](=O)[O-])cc1.Cl
[1]
  GI50: 2 µM
[1]; read-out: Log TGI (converted)
  TGI: 3.98 µM
[2]
  GI50: 1.74 µM
  LC50: 6.03 µM
[2]; read-out: Log TGI (converted)
  TGI: 3.24 µM
[3]
  GI50: 1.95 µM
  LC50: 6.17 µM
[3]; read-out: Log TGI (converted)
  TGI: 3.47 µM
[4]
  GI50: 1.55 µM
[4]; [33]
  CC50: 5.37 µM
[4]; read-out: Log TGI (converted)
  TGI: 2.88 µM
[5]
  GI50: 2.09 µM
  LC50: > 100 µM
[5]; read-out: Log TGI (converted)
  TGI: 4.9 µM
[6]
  GI50: 1.62 µM
[6]; [33]
  CC50: 5.75 µM
[6]; read-out: Log TGI (converted)
  TGI: 3.09 µM
[7]
  GI50: 8.91 µM
[7]; [33]
  CC50: 79.4 µM
[7]; read-out: Log TGI (converted)
  TGI: 27.5 µM
[8]
  GI50: 1.62 µM
  LC50: 7.59 µM
[8]; read-out: Log TGI (converted)
  TGI: 3.55 µM
[9]
  GI50: 1.91 µM
  LC50: 6.76 µM
[9]; read-out: Log TGI (converted)
  TGI: 3.55 µM
[10]
  GI50: 1.86 µM
[10]; [33]
  CC50: 6.17 µM
[10]; read-out: Log TGI (converted)
  TGI: 3.39 µM
[11]
  GI50: 1.86 µM
[11]; read-out: Log TGI (converted)
  TGI: 3.47 µM
[12]
  GI50: 2.4 µM
[12]; [33]
  CC50: 29.5 µM
[12]; read-out: Log TGI (converted)
  TGI: 5.62 µM
[13]
  GI50: 10.5 µM
[13]; [33]
  CC50: 66.1 µM
[13]; read-out: Log TGI (converted)
  TGI: 26.3 µM
[14]
  GI50: 2 µM
  LC50 (50% lethal concentration): 7.76 µM
[14]; read-out: Log TGI (converted)
  TGI: 3.89 µM
[15]
  GI50: 3.31 µM
  LC50: > 100 µM
[15]; read-out: Log TGI (converted)
  TGI: 8.13 µM
[16]
  GI50: 2.04 µM
  LC50: 8.91 µM
[16]; read-out: Log TGI (converted)
  TGI: 4.27 µM
[17]
  GI50: 2.45 µM
  LC50: 9.55 µM
[17]; read-out: Log TGI (converted)
  TGI: 4.9 µM
[18]
  GI50: 3.55 µM
[18]; [33]
  CC50: > 100 µM
[18]; read-out: Log TGI (converted)
  TGI: 19.5 µM
[19]
  GI50: 1.91 µM
[19]; read-out: Log TGI (converted)
  TGI: 3.55 µM
[20]
  GI50: 6.76 µM
[20]; [33]
  CC50: 93.3 µM
[20]; read-out: Log TGI (converted)
  TGI: 26.9 µM
[21]
  GI50: 14.5 µM
[21]; [33]
  CC50: 83.2 µM
[21]; read-out: Log TGI (converted)
  TGI: 34.7 µM
[22]
  GI50: 1.86 µM
  LC50: 7.76 µM
[22]; read-out: Log TGI (converted)
  TGI: 3.8 µM
[23]
  GI50: 1.51 µM
  LC50: 5.62 µM
[23]; read-out: Log TGI (converted)
  TGI: 2.88 µM
[24]
  GI50: 2.19 µM
[24]; [33]
  CC50: > 100 µM
[24]; read-out: Log TGI (converted)
  TGI: 4.68 µM
[25]
  GI50: 1.91 µM
  LC50: 5.75 µM
[25]; read-out: Log TGI (converted)
  TGI: 3.31 µM
[26]
  GI50: 1.74 µM
[26]; read-out: Log TGI (converted)
  TGI: 3.16 µM
[27]
  GI50: 1.91 µM
  LC50: 6.03 µM
[27]; read-out: Log TGI (converted)
  TGI: 3.39 µM
[28]
  GI50: 4.27 µM
  LC50: 87.1 µM
[28]; read-out: Log TGI (converted)
  TGI: 18.6 µM
[29]
  GI50: 1.26 µM
  LC50: 6.17 µM
[29]; read-out: Log TGI (converted)
  TGI: 2.75 µM
[30]
  GI50: 2.24 µM
  LC50: 9.77 µM
[30]; read-out: Log TGI (converted)
  TGI: 4.68 µM
[31]
  GI50: 1.78 µM
[31]; read-out: Log TGI (converted)
  TGI: 3.55 µM
[32]
  GI50: 1.66 µM
  LC50: 6.03 µM
[32]; read-out: Log TGI (converted)
  TGI: 3.16 µM
